Among the data in ChEMBL document CHEMBL4130356, “Design, synthesis and 2D QSAR study of novel pyridine and quinolone hydrazone derivatives as potential antimicrobial and antitubercular agents” (Eur J Med Chem, 2017) are zone of inhibition and MIC values, retold here.

In brackets after ≈: the same amount, converted by molar mass.

In test [1] the test system is Escherichia coli. Put plainly: Antimicrobial activity against Escherichia coli RCMB 010052 assessed as diameter of zone inhibition at 100 ug/ml after 24 hrs by agar well diffusion assay. The format is functional. Particulars: RCMB 010052, 24 h, read-out: DIZ. The method in brief: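 Agar well diffusion on nutrient agar plates seeded with the bacterium, using 1 cm wells. Plates were held at 4°C for 1 h for diffusion, then incubated at 37°C. Inhibition zone diameters were measured at 24 h. Ciprofloxacin was the positive control. Run in triplicate, with the mean zone reported.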
Background: Agar diffusion results depend on both activity and mobility in agar.

Test [2] deals with Escherichia coli. Kind of test: Antimicrobial activity against Escherichia coli RCMB 010052 after 24 hrs by serial dilution method. It is filed as functional. Particulars: RCMB 010052, 24 h. The method in brief:
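Serial twofold dilution in microtiter plates starting from a 100 mmol stock in DMSO; final concentrations 125 down to 0.12 […]. Incubated at 37°C and read on a microplate reader after 24 h. Ciprofloxacin was the reference. Run in triplicate, with the average taken. MIC was the lowest concentration inhibiting growth.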

Test [3] relates to Pseudomonas aeruginosa. Put plainly: microbe, parasite or virus in culture. Particulars: RCMB 010043, 24 h, read-out: DIZ.
In test [4] the test system is Pseudomonas aeruginosa. Put plainly: microbe, parasite or virus in culture. Particulars: RCMB 010043, 24 h.

With `O=C(O)c1cn(C2CC2)c2cc(N3CCNCC3)c(F)cc2c1=O` [CIPROFLOXACIN], the zone of inhibition at 100 µg/mL in the test with Escherichia coli [1] stood at 23.4 mm; in the test with Pseudomonas aeruginosa [3], 20.6 mm. Further, the MIC against Escherichia coli [2] amounted to 0.98 µg/mL (≈ 2.96 µM); with Pseudomonas aeruginosa [4], 1.95 µg/mL (≈ 5.89 µM).
